Screening results (PubChem)
Hits are enriched below; roughly 5.9% of the tested compounds scored in any of these assays.
GASC1 inh = blocks human GASC-1 (KDM4C) demethylase activity | Q9H3R0 | GST-KDM4C 2-372, H3K9me3 peptide, LANCE TR-FRET | inhibition, % at 12.5 µM | 0.15% of 96,000 active | AID 720574;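 active = mean replicate inhibition above about 25%, with at least 55% of replicates also reaching it, limit read from the data, passing the limit was not always enough; inconclusive = only one of those two conditions met; inactive = neither condition met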
Target sequence (Q9H3R0 2-372 limits assumed): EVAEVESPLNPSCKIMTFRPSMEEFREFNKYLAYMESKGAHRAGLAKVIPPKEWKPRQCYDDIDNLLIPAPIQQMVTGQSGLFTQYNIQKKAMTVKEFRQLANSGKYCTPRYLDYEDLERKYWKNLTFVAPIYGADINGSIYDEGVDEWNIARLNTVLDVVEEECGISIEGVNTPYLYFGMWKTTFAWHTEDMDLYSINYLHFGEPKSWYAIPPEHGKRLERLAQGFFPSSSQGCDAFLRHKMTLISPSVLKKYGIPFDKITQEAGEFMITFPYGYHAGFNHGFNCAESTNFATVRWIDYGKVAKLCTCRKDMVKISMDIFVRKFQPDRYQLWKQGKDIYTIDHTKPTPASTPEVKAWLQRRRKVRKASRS
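Material: GST-tagged GASC-1 (JMJD2C) catalytic fragment, aa 2-372 / Quantity: enzyme final amount 10 nM / Medium: HEPES buffer, pH 7.5, plus ascorbate / Doses: one test concentration per compound / Incubation: 30 min reaction, 60 min detection, RT / Measured by: LANCE TR-FRET / Read-out: inhibition from TR-FRET ratio decrease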
IDH1 R132H inh = blocks human IDH1 R132H reductase activity. O75874. diaphorase/resazurin fluorescence, 60 min. inhibition, % at 10 µM. 0.18% of 70,000 active. AID 624101; in the data active = inhibition above about 34%; inconclusive = no clear call, values can overlap the other calls; inactive = below about 11%;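 also: 0% = DMSO and 100% = no enzyme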
Pf Dd2 growth = P. falciparum Dd2 growth inhibition; SYBR Green, 72 h; hits give low values; activity change, % at 10 µM; 2.3% of 94,000 active; AID 1159554; in the data active = activity change below about -80%; inconclusive = no clear call, values can overlap the other calls
T cruzi growth-1 = inhibitors of T. cruzi proliferation; T. cruzi beta-gal in NIH3T3, GalScreen luminescence, 90 h; inhibition, % at 8.34 µM; 5.9% of 77,000 active;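 active = mean inhibition above about 93%, with at least 55% of replicates each passing it, limit read from the data, passing the limit was not always enough; inconclusive = only one of those two conditions holds; inactive = neither condition holds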
T cruzi growth-2 = blocks T. cruzi growth in NIH3T3 host cells; T. cruzi beta-gal in NIH3T3, GalScreen luminescence, 90 h; shares compounds with T cruzi growth-1; 72% of 5,600 active; inhibition, % at 8.35 µM;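 active = mean replicate inhibition above about 95% and at least 55% of replicates individually reaching it, limit read from the data; inconclusive = only one of the two criteria is met; inactive = neither criterion is met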
T cruzi growth-3 = inhibitors of T. cruzi proliferation. shares compounds with T cruzi growth-1. T. cruzi beta-gal in NIH3T3, GalScreen luminescence, 90 h. inhibition, % at 2.09 µM. 21% of 5,600 active;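 active = mean inhibition above about 95%, with at least 55% of replicates also reaching it, limit read from the data; inconclusive = meets just one of the two conditions; inactive = meets neither condition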;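 also: plate controls were neutral control median for no effect and positive control median for full effect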
3T3 cytotox = NIH/3T3 (mouse) viability loss. cytotoxicity (signal decrease), % at 8.35 µM. shares compounds with T cruzi growth-1. 14% of 5,600 active. NIH/3T3 viability, CellTiter-Glo ATP luminescence, 90 h. AID 651742;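 active = mean signal decrease across replicates above about 35% based on untreated-well scatter, with enough replicates individually passing, limit read from the data; inconclusive = no rule stated though some were filed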;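 also: 0% = median of neutral control wells and 100% = median of positive control wells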
NIH3T3 tox 2 = cytotoxicity in mouse NIH/3T3 fibroblasts | NIH/3T3 viability, CellTiter-Glo ATP luminescence, 90 h | inhibition, % at 24.9 µM | 56% of 5,600 active | shares compounds with T cruzi growth-1;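 active = mean loss of cell viability signal at or above a set limit, and enough replicates individually reaching it; inconclusive = meets only the mean limit or only the replicate share; inactive = meets neither condition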;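 also: 0% = median of neutral control wells and 100% = median of positive control wells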
Numbers without * were called inactive; ? = inconclusive; / = no result shown.

SMILES | GASC1 inh | IDH1 R132H inh | Pf Dd2 growth | T cruzi growth-1 | T cruzi growth-2 | T cruzi growth-3 | 3T3 cytotox | NIH3T3 tox 2
COc1ccc(CN(C)C[C@H]2OCCCC[C@@H](C)Oc3ccc(NC(=O)Nc4ccc(F)cc4)cc3C(=O)N([C@H](C)CO)C[C@@H]2C)cc1 | -1 | / | 1 | 5 | / | / | / | /
C[C@@H]1CN([C@@H](C)CO)C(=O)CCCn2nncc2CO[C@H]1CN(C)Cc1ccc(C(=O)Nc2ccccc2N)cc1 | 4 | / | -11 | 110* | 101* | 107* | 9 | 36*
C/C=C/c1ccc([C@@H]2[C@H]3CN(S(=O)(=O)c4ccc(OC)cc4)CCCCN3[C@H]2CO)cc1 | -2 | / | -11 | ? | 103* | 82 | 29 | 68*
Cc1cccc(S(=O)(=O)N2C[C@H](O)COC[C@H]3O[C@H](CC(=O)Nc4ccc(-c5ccccc5)cc4)CC[C@@H]32)c1 | 0 | / | -22 | ? | 104* | 74 | 23 | 99*
O=C(C[C@H]1CC[C@@H]2[C@H](COC[C@H](O)CN2CCc2ccccc2)O1)NCCCN1CCOCC1 | 0 | / | 11 | -33 | / | / | / | /
Cc1ccccc1S(=O)(=O)N1CCCCN2[C@H](C1)[C@@H](c1ccc(C#CCN(C)C)cc1)[C@@H]2CO | 0 | / | 2 | 38 | / | / | / | /
CCCNC(=O)N(C)C[C@@H]1Oc2cc(C#CCC(C)C)ccc2S(=O)(=O)N([C@H](C)CO)C[C@@H]1C | -1 | 0 | -37 | 62 | / | / | / | /
C[C@H]1CN([C@@H](C)CO)C(=O)c2cccc(NS(=O)(=O)c3ccc(Cl)cc3)c2O[C@H]1CN(C)Cc1ccc(Oc2ccccc2)cc1 | 0 | / | -22 | 103 | / | / | / | /
C[C@H]1CCCCO[C@H](CN(C)S(=O)(=O)c2ccc(F)cc2)[C@@H](C)CN([C@@H](C)CO)C(=O)c2cc(NS(=O)(=O)c3ccc(F)cc3)ccc2O1 | 1 | -1 | -64 | 99* | 110* | 68 | 3 | -3
C[C@H](CO)N1C[C@H](C)[C@@H](CN(C)CC2CC2)Oc2c(NS(C)(=O)=O)cccc2C1=O | 0 | -1 | 28 | 27 | / | / | / | /
O=C(Nc1cc(Cl)cc(Cl)c1)N[C@@H]1CC[C@@H](CCNS(=O)(=O)c2cccc(F)c2)O[C@@H]1CO | 0 | 0 | -26 | 147* | 104* | 3 | 10 | 65*
COc1ccc(S(=O)(=O)Nc2ccc3c(c2)C(=O)N([C@H](C)CO)C[C@@H](C)[C@H](CN(C)S(=O)(=O)c2ccc(OC)cc2)OCCCC[C@H](C)O3)cc1 | 0 | 0 | -74 | 100* | 107* | 62 | 18 | 5
C[C@@H]1CN([C@H](C)CO)S(=O)(=O)c2ccc(C#CCN(C)C)cc2O[C@@H]1CN(C)Cc1ccncc1 | 5 | 5 | 6 | 25 | / | / | / | /
COc1ccccc1C#Cc1ccc([C@H]2[C@@H](CO)N3CCCCN(C(=O)C4CC4)C[C@H]23)cc1 | / | / | -25 | 108* | 105* | 103* | 22 | 105*
COc1ccc2c3c(n(C)c2c1)[C@@H](CO)N(C)CC31CCN(C(=O)CN2CCOCC2)CC1 | / | / | 1 | / | / | / | / | /
C[C@@H]1CN([C@@H](C)CO)S(=O)(=O)c2ccc(C#Cc3ccccn3)cc2O[C@@H]1CN(C)Cc1ccccc1 | -5 | -1 | -33 | 108* | 109* | 86 | 43* | 21
CC=Cc1ccc2n(c1=O)C[C@H]1[C@H](CO)[C@@H](C(=O)NCCC)[C@@H]2N1C(=O)C1CC1 (mixture of isomers) | 0 | / | -2 | 112* | 99* | 9 | 14 | 20
CCC(=O)N1CCCCN2[C@H](CO)[C@@H](c3ccc(/C=C/c4ccccc4)cc3)[C@@H]2C1 | -1 | / | 8 | 63 | / | / | / | /
O=C(C[C@H]1CC[C@@H]2[C@H](COC[C@@H](O)CN2C(=O)c2ccncc2)O1)NC1CCC1 | -1 | / | 10 | 97* | -30 | -32 | -11 | -14
COc1ccc(NC(=O)N(C)C[C@@H]2OCCCC[C@@H](C)Oc3ccc(NC(=O)Nc4ccc(C(F)(F)F)cc4)cc3C(=O)N([C@H](C)CO)C[C@H]2C)cc1 | -2 | 1 | 15 | 28 | / | / | / | /
CCCC#Cc1ccc2c(c1)O[C@@H](CN(C)C(=O)C1CCC1)[C@H](C)CN([C@@H](C)CO)S2(=O)=O | -2 | / | -56 | 92 | / | / | / | /
CC(C)NC(=O)N1CCCCN2[C@H](CO)[C@H](c3ccc(C#Cc4ccccc4)cc3)[C@H]2C1 | -1 | / | -10 | 107* | 106* | 105* | 41* | 107*
C[C@@H]1CN([C@@H](C)CO)S(=O)(=O)c2ccc(Br)cc2O[C@H]1CN(C)Cc1ccccc1F | -3 | / | -16 | / | / | / | / | /
C[C@@H]1CN([C@H](C)CO)S(=O)(=O)c2ccc(C#Cc3ccccc3)cc2O[C@@H]1CN(C)C(=O)Nc1ccc2c(c1)OCO2 | 18 | 0 | -76 | 130* | 106* | 107* | 5 | 4
N#Cc1ccc(-c2ccc([C@@H]3[C@@H]4CN(S(=O)(=O)c5ccc(-c6ccccc6)cc5)C[C@H]3N4)cc2)cc1 | 3 | / | -74 | / | / | / | / | /
SMILES | GASC1 inh | IDH1 R132H inh | Pf Dd2 growth | T cruzi growth-1 | T cruzi growth-2 | T cruzi growth-3 | 3T3 cytotox | NIH3T3 tox 2
O=C(c1ccccn1)N1CC2(C1)[C@H](c1ccccc1)[C@@H](CO)N2C(=O)CC1CC1 | -2 | / | 24 | / | / | / | / | /
O=C(Nc1ccc(F)cc1)N[C@@H]1CC[C@H](CC(=O)N2CCCCC2)O[C@@H]1CO | 0 | 0 | 17 | -59 | / | / | / | /
COc1cccc(S(=O)(=O)N[C@@H]2C=C[C@@H](CC(=O)NCc3ccc(Cl)cc3)O[C@H]2CO)c1 | 2 | 0 | 12 | -19 | / | / | / | /
C[C@H]1CN([C@@H](C)CO)C(=O)c2cc(NC(=O)CCN3CCOCC3)ccc2O[C@H]1CN(C)C(=O)Nc1ccc(C(F)(F)F)cc1 | 0 | 0 | 1 | -192 | / | / | / | /
C[C@@H]1CCCCO[C@H](CN(C)C(=O)Nc2ccc(C(F)(F)F)cc2)[C@@H](C)CN([C@@H](C)CO)C(=O)c2cc(NC(=O)NC3CCCCC3)ccc2O1 | -2 | / | -90* | 121* | 105* | 115* | -1 | 18
N#C[C@@H]1[C@@H](c2ccc(C3=CCCCC3)cc2)[C@@H](CO)N1C(=O)NC1CCCCC1 | 1 | / | 11 | 98* | 104* | 63 | 54* | 64*
